The source made the active and inactive calls. The calls are words filed in the database; no cut-off is given here.
Legend:
[1] = tested on: MCF7; test: Antiproliferative activity against human MCF7 cells after 96 hrs by MTT assay; format: functional; settings: MCF7, 96 h
How it was run: (§1)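 MTT: cells seeded at 1.5-4.0 × 10^4 cells/mL and incubated overnight at 37 C, then exposed to 5-9 concentrations (DMSO stocks diluted in growth medium; final DMSO ≤0.5%) for 96 h. MTT added at 0.5 mg/mL for a further 4 h at 37 C and the formazan dissolved. Inhibition calculated relative to control; GI50 estimated by curve fitting; 3-5 repeats, mean ± SD.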

[2] = Antiproliferative activity against human MCF7/ADR cells after 96 hrs by MTT assay; format: functional; settings: NCI/ADR-RES; how it was run: as §1
[3] = tested on: NCI/ADR-RES; test: Selectivity index, ratio of GI50 for human MCF7 cells to GI50 for human MCF7/ADR cells; format: functional
[4] = target: T1, MDR1 (ABCB1) (Homo sapiens, UniProt P08183); test: Activity at MDR1 (unknown origin) expressed in MDCK cells assessed as permeability across apical to basolateral after 90 mins by LC-MS/MS analysis; format: ADME, cell-based
T1 sequence (P08183 whole entry): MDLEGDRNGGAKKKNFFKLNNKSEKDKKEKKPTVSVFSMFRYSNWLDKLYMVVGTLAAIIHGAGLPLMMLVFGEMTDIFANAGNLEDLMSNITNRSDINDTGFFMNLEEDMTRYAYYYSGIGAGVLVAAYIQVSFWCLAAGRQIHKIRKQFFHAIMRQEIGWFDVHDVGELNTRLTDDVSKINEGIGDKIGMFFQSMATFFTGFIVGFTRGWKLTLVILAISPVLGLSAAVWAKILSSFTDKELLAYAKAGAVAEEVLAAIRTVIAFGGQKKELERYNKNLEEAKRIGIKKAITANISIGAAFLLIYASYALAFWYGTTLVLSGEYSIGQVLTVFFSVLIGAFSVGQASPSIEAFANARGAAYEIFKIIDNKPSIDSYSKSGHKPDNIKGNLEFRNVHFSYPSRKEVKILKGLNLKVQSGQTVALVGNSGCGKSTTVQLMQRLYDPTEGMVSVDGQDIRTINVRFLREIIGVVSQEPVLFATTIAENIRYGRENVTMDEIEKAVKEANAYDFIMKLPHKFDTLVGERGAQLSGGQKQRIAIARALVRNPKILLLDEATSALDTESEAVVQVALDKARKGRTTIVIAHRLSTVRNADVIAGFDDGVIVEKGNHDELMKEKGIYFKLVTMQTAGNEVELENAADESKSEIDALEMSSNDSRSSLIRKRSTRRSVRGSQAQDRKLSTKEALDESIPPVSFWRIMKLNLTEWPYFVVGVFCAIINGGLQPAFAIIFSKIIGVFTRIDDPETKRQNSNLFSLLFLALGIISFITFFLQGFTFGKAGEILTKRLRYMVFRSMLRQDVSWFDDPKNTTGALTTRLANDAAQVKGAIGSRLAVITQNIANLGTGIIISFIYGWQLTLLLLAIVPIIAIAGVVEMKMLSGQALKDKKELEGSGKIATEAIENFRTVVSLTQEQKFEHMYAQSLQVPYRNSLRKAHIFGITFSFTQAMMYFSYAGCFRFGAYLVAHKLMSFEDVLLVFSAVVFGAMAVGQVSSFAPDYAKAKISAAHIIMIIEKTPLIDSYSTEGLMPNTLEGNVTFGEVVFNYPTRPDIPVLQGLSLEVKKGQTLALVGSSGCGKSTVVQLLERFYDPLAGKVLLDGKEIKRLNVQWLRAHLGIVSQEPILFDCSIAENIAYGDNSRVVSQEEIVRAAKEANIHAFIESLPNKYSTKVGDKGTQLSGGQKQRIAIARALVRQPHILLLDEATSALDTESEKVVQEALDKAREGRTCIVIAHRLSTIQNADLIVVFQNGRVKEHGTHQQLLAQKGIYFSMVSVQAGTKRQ

[5] = target: T1, MDR1 (ABCB1); test: Activity at MDR1 (unknown origin) expressed in MDCK cells assessed as permeability across basolateral to apical after 90 mins by LC-MS/MS analysis; format: ADME, cell-based
[6] = Permeability across apical to basolateral side in MDCK cells after 90 mins by LC-MS/MS analysis; format: ADME, cell-based, Canis lupus familiaris; settings: dog
How it was run: (§2)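 Wild-type MDCK cells on Transwell filters. Transport was run in HBSS pH 7.4 at 37 °C in A-B and B-A directions, and plates were separated after 90 min incubation. Efflux ratio is Papp(B-A)/Papp(A-B). Papp is reported as "<" when receiver concentrations were below the quantitation limit.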

[7] = Permeability across basolateral to apical side in MDCK cells after 90 mins by LC-MS/MS analysis; format: ADME, cell-based, Canis lupus familiaris; settings: dog; how it was run: as §2
[8] = tested on: MCF7; test: Cell cycle arrest in human MCF7 cells assessed as accumulation at G1 phase at 0.25 uM after 48 hrs by propidium iodide staining based flow cytometry (reference value: 62.8%); format: functional
How it was run: (§3)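 Cells treated for 24 h or 48 h, then trypsinized, fixed in ice-cold 70% ethanol and stained with propidium iodide for flow cytometry. Percentages of cells in G1 and sub-G1 are compared with untreated cells.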

[9] = tested on: MCF7; test: Cell cycle arrest in human MCF7 cells assessed as accumulation at G1 phase at 0.5 uM after 48 hrs by propidium iodide staining based flow cytometry (reference value: 62.8 %); format: functional; how it was run: as §3
[10] = Cell cycle arrest in human MCF7/ADR cells assessed as accumulation at G1 phase at 0.05 uM after 24 hrs by propidium iodide staining based flow cytometry (reference value: 54.6 %); format: functional; settings: NCI/ADR-RES; how it was run: as §3
[11] = Cell cycle arrest in human MCF7/ADR cells assessed as accumulation at G1 phase at 0.25 uM after 24 hrs by propidium iodide staining based flow cytometry (reference value: 54.6 %); format: functional; settings: NCI/ADR-RES; how it was run: as §3
[12] = Cell cycle arrest in human MCF7/ADR cells assessed as accumulation at G1 phase at 0.05 uM after 48 hrs by propidium iodide staining based flow cytometry (reference value: 56.9 %); format: functional; settings: NCI/ADR-RES; how it was run: as §3
[13] = Cell cycle arrest in human MCF7/ADR cells assessed as accumulation at G1 phase at 0.25 uM after 48 hrs by propidium iodide staining based flow cytometry (reference value: 56.9 %); format: functional; settings: NCI/ADR-RES; how it was run: as §3
[14] = Cell cycle arrest in human MCF7/ADR cells assessed as accumulation at sub-G1 phase at 0.05 uM after 48 hrs by propidium iodide staining based flow cytometry (reference value: […]); format: functional; settings: NCI/ADR-RES
[15] = Cell cycle arrest in human MCF7/ADR cells assessed as accumulation at sub-G1 phase at 0.25 uM after 48 hrs by propidium iodide staining based flow cytometry (reference value: […]); format: functional; settings: NCI/ADR-RES
[16] = tested on: MCF7; test: Downregulation of cyclin D1 expression in human MCF7 cells at 0.5 uM after 24 and 48 hrs by western blot analysis; format: functional, cell-based
How it was run: (§4)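 Lysates from treated cells were immunoblotted. Membranes were blocked in 5% nonfat milk, incubated overnight at 4 C with antibodies to PARP, p27, cyclin D1 or cyclin B1, and detected by enhanced chemiluminescence.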

[17] = tested on: MCF7; test: Effect on cleaved PARP level in human MCF7 cells at 0.5 uM after 24 and 48 hrs by western blot analysis; format: functional, cell-based; how it was run: as §4
[18] = tested on: MCF7; test: Downregulation of cyclin B1 expression in human MCF7 cells at 0.5 uM after 24 and 48 hrs by western blot analysis; format: functional, cell-based; how it was run: as §4
[19] = tested on: MCF7; test: Upregulation of p27 expression in human MCF7 Cells at 0.5 uM after 24 and 48 hrs by western blot analysis; format: functional, cell-based; how it was run: as §4
[20] = tested on: NCI/ADR-RES; test: Effect on cleaved PARP level in human MCF7/ADR cells at 0.1 uM after 24 and 48 hrs by western blot analysis; format: functional, cell-based; how it was run: as §4
[21] = Downregulation of cyclin D1 expression in human MCF7/ADR cells at 0.1 uM after 48 hrs by western blot analysis; format: functional, cell-based; settings: NCI/ADR-RES; how it was run: as §4
[22] = Downregulation of cyclin B1 expression in human MCF7/ADR cells at 0.1 uM after 48 hrs by western blot analysis; format: functional, cell-based; settings: NCI/ADR-RES; how it was run: as §4
[23] = tested on: NCI/ADR-RES; test: Effect on p27 expression in human MCF7/ADR cells at 0.1 uM after 48 hrs by western blot analysis; format: functional, cell-based; how it was run: as §4
[24] = tested on: MCF7; test: Cell cycle arrest in human MCF7 cells assessed as accumulation at G1 phase after 24 and 48 hrs by propidium iodide staining based flow cytometry; format: functional; how it was run: as §3
[25] = tested on: MCF7; test: Cell cycle arrest in human MCF7 cells assessed as accumulation at G1 phase at 0.25 uM after 24 hrs by propidium iodide staining based flow cytometry (reference value: 62.5 %); format: functional; how it was run: as §3
[26] = tested on: MCF7; test: Cell cycle arrest in human MCF7 cells assessed as accumulation at G1 phase at 0.5 uM after 24 hrs by propidium iodide staining based flow cytometry (reference value: 62.5 %); format: functional; how it was run: as §3

## C[C@H]1[C@@H](Oc2ccc(CN3CCN(c4ccc(F)cc4)CC3)cc2)O[C@@H]2O[C@@]3(C)CC[C@H]4[C@H](C)CC[C@@H]1[C@@]24OO3
[1]
  GI50: 530 nM
[2]
  GI50: 25 nM
[3]
  RatioGI50: 21.2
[4]
  Papp A→B at 1.5 h: < 1.34 ×10⁻⁶ cm/s
[5]
  Papp B→A at 1.5 h: < 0.85 ×10⁻⁶ cm/s
[6]
  Papp A→B at 1.5 h: < 1.33 ×10⁻⁶ cm/s
[7]
  Papp B→A at 1.5 h: < 0.83 ×10⁻⁶ cm/s

## C[C@H]1[C@@H](Oc2ccc(/C=C/C(=O)N3CCN(c4ccccn4)CC3)cc2)O[C@@H]2O[C@@]3(C)CC[C@H]4[C@H](C)CC[C@@H]1[C@@]24OO3
[1]
  GI50: 290 nM
[2]
  GI50: 110 nM
[3]
  RatioGI50: 2.64

## C[C@H]1[C@@H](Oc2ccc(/C=C/C(=O)N3CCN(c4ccc(F)cc4)CC3)cc2)O[C@@H]2O[C@@]3(C)CC[C@H]4[C@H](C)CC[C@@H]1[C@@]24OO3
[1]
  GI50: 270 nM
[2]
  GI50: 38 nM
[3]
  RatioGI50: 8.57

## C[C@H]1[C@@H](Oc2ccc(CC(=O)N3CCN(c4ccccn4)CC3)cc2)O[C@@H]2O[C@@]3(C)CC[C@H]4[C@H](C)CC[C@@H]1[C@@]24OO3
[1]
  GI50: 960 nM
[2]
  GI50: 80 nM
[3]
  RatioGI50: 12

## C[C@H]1[C@@H](Oc2ccc(CN3CCN(c4ccccn4)CC3)cc2)O[C@@H]2O[C@@]3(C)CC[C@H]4[C@H](C)CC[C@@H]1[C@@]24OO3
[1]
  GI50: 170 nM
[2]
  GI50: 55 nM
[3]
  RatioGI50: 3.09

## C[C@H]1[C@@H](Oc2ccc(C(=O)N3CCN(c4ccccc4)CC3)cc2)O[C@@H]2O[C@@]3(C)CC[C@H]4[C@H](C)CC[C@@H]1[C@@]24OO3
[1]
  GI50: 100 nM
[2]
  GI50: 75 nM
[3]
  RatioGI50: 1.33

## COc1ccccc1N1CCN(C(=O)Cc2ccc(O[C@H]3O[C@@H]4O[C@@]5(C)CC[C@H]6[C@H](C)CC[C@@H]([C@H]3C)[C@@]46OO5)cc2)CC1
[1]
  GI50: 470 nM
[2]
  GI50: 43 nM
[3]
  RatioGI50: 10.93

## C[C@H]1[C@@H](Oc2ccc(CC(=O)N3CCN(c4ccccc4)CC3)cc2)O[C@@H]2O[C@@]3(C)CC[C@H]4[C@H](C)CC[C@@H]1[C@@]24OO3
[1]
  GI50: 430 nM
[2]
  GI50: 90 nM
[3]
  RatioGI50: 4.78

## C[C@H]1[C@@H](Oc2ccc(/C=C/C(=O)N3CCN(c4cccc(C(F)(F)F)c4)CC3)cc2)O[C@@H]2O[C@@]3(C)CC[C@H]4[C@H](C)CC[C@@H]1[C@@]24OO3
[8]
  Activity: 82.3%
[9]
  Activity: 83.4%
[10]
  Activity: 71.5%
[11]
  Activity: 70.2%
[12]
  Activity: 65.2%
[13]
  Activity: 62.6%
[14]
  Activity: 2.4%
[15]
  Activity: 8.7%
[16]
  inhibition: Active
[17]
  Activity: inactive
[18]
  inhibition: Active
[19]
  Activity: Active
[20]
  Activity: inactive
[21]
  inhibition: Active
[22]
  inhibition: Active
[23]
  Activity: inactive
[24]
  Activity: Dose-dependent effect
[1]
  GI50: 320 nM
[2]
  GI50: 21 nM
[3]
  RatioGI50: 15.24
[4]
  Papp A→B at 1.5 h: < 1.83 ×10⁻⁶ cm/s
[5]
  Papp B→A at 1.5 h: < 1 ×10⁻⁶ cm/s
[6]
  Papp A→B at 1.5 h: < 1.82 ×10⁻⁶ cm/s
[7]
  Papp B→A at 1.5 h: < 0.93 ×10⁻⁶ cm/s
[25]
  Activity: 70%
[26]
  Activity: 73.8%

## C[C@H]1[C@@H](Oc2ccc(CC(=O)N3CCN(c4cccc(C(F)(F)F)c4)CC3)cc2)O[C@@H]2O[C@@]3(C)CC[C@H]4[C@H](C)CC[C@@H]1[C@@]24OO3
[1]
  GI50: 260 nM
[2]
  GI50: 41 nM
[3]
  RatioGI50: 6.34
